Two compounds from ChEMBL document CHEMBL3414486, “Synthesis of heterocycle-modified betulinic acid derivatives as antitumor agents” (Eur J Med Chem, 2015) can be followed below.

For test [1], the system named is MCF7. In words: Cytotoxicity against human MCF7 cells assessed as growth inhibition after 96 hrs by SRB assay. Format: functional, cell-based. The settings on record: MCF7, 96 h. An outline of the steps:
(§1)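 SRB viability assay. Cells are seeded for 24 h, then exposed for 96 h to a concentration series from 20 mM DMSO stocks, with a DMSO control. Cells are fixed in 50% TCA (2 h, 4 °C), stained with 0.4% SRB for 10 min and washed with 1% acetic acid. Bound dye is dissolved in 10 mM Tris base and read at 515 nm. IC50 is averaged from at least 3 independent experiments. SI is IC50 in HAF divided by IC50 in the cancer line.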

Test [2] is described as follows: Cytotoxicity against human MCF7/ADR cells assessed as growth inhibition after 96 hrs by SRB assay. Format: functional, cell-based. The settings on record: NCI/ADR-RES. An outline of the steps:
as §1

Test [3] concerns MCF7. The test can be described thus: Induction of apoptosis in human MCF7 cells assessed as early apoptotic cells at 1 uM after 24 hrs by annexin V-FITC/propidium iodide staining-based flow cytometric analysis (reference value: 0.74%). Format: functional. On the technique in general: Flow cytometry measures light scatter and fluorescence of single cells or particles in a stream.

For test [4], the system named is MCF7. The test can be described thus: Induction of apoptosis in human MCF7 cells assessed as late apoptotic cells at 1 uM after 24 hrs by annexin V-FITC/propidium iodide staining-based flow cytometric analysis (reference value: 0.84%). Format: functional.
The subject of test [5] is NCI/ADR-RES. The test can be described thus: Induction of apoptosis in human MCF7/ADR cells assessed as early apoptotic cells at 1 uM after 24 hrs by annexin V-FITC/propidium iodide staining-based flow cytometric analysis (reference value: 0.67%). Format: functional.
Test [6] has as its system NCI/ADR-RES. The test can be described thus: Induction of apoptosis in human MCF7/ADR cells assessed as late apoptotic cells at 1 uM after 24 hrs by annexin V-FITC/propidium iodide staining-based flow cytometric analysis (reference value: 1.48%). Format: functional.
Test [7] is described as follows: Cytotoxicity against human HCT116 cells assessed as growth inhibition after 96 hrs by SRB assay. Format: functional, cell-based. To be noted: HCT-116, 96 h. Summed up: as §1
(The SRB assay estimates cell density from bound dye.)

In test [8] the test system is HT-29. The test can be described thus: Cytotoxicity against human HT-29 cells assessed as growth inhibition after 96 hrs by SRB assay. Format: functional, cell-based. The settings on record: HT-29, 96 h. Summed up: as §1
A short description of test [9]: Cytotoxicity against human PC3 cells assessed as growth inhibition after 96 hrs by SRB assay. Format: functional, cell-based. The settings on record: PC-3, 96 h. Summed up: as §1
The subject of test [10] is DU-145. In words: Cytotoxicity against human DU145 cells assessed as growth inhibition after 96 hrs by SRB assay. Format: functional, cell-based. To be noted: DU-145, 96 h. An outline of the steps: as §1
Test [11] deals with MDA-MB-231. The test can be described thus: Cytotoxicity against human MDA-MB-231 cells assessed as growth inhibition after 96 hrs by SRB assay. The settings on record: MDA-MB-231, 96 h. Format: functional, cell-based. Summed up: as §1
For test [12], the system named is 4T1. In words: Cytotoxicity against mouse 4T1 cells assessed as growth inhibition after 96 hrs by SRB assay. Format: functional, cell-based. The settings on record: 4T1, 96 h. An outline of the steps:
as §1

Test [13] has as its system T47D. The test can be described thus: Cytotoxicity against human T47D cells assessed as growth inhibition after 96 hrs by SRB assay. Format: functional, cell-based. Summed up:
as §1

Test [14] in a line: Cytotoxicity against HAF assessed as growth inhibition after 96 hrs by SRB assay. The settings on record: Homo sapiens. An outline of the steps: as §1
Test [15] deals with NCI/ADR-RES. In words: Selectivity index, ratio of IC50 for HAF to IC50 for human MCF7/ADR cells. An outline of the steps: as §1
The subject of test [16] is MDA-MB-231. The test can be described thus: Induction of apoptosis in human MDA-MB-231 cells assessed as early apoptotic cells at 5 uM after 24 hrs by annexin V-FITC/propidium iodide staining-based flow cytometric analysis (reference value: 0.59%). Format: functional.
Test [17] concerns MDA-MB-231. The test can be described thus: Induction of apoptosis in human MDA-MB-231 cells assessed as late apoptotic cells at 5 uM after 24 hrs by annexin V-FITC/propidium iodide staining-based flow cytometric analysis (reference value: 2.4%). Format: functional.
Test [18] deals with MCF7. The test can be described thus: Induction of apoptosis in human MCF7 cells assessed as early apoptotic cells at 20 uM after 24 hrs by annexin V-FITC/propidium iodide staining-based flow cytometric analysis (reference value: 0.74%). Format: functional.
The test system of test [19] is MCF7. In words: Induction of apoptosis in human MCF7 cells assessed as late apoptotic cells at 20 uM after 24 hrs by annexin V-FITC/propidium iodide staining-based flow cytometric analysis (reference value: 0.84%). Format: functional.
Test [20] has as its system NCI/ADR-RES. In words: Induction of apoptosis in human MCF7/ADR cells assessed as early apoptotic cells at 20 uM after 24 hrs by annexin V-FITC/propidium iodide staining-based flow cytometric analysis (reference value: 0.67%). Format: functional.
For test [21], the system named is NCI/ADR-RES. In words: Induction of apoptosis in human MCF7/ADR cells assessed as late apoptotic cells at 20 uM after 24 hrs by annexin V-FITC/propidium iodide staining-based flow cytometric analysis (reference value: 1.48%). Format: functional.
For test [22], the system named is HT-29. The test can be described thus: Selectivity index, ratio of IC50 for HAF to IC50 for human HT-29 cells. An outline of the steps:
as §1

For the next test, the system named is PC-3. The test can be described thus: Selectivity index, ratio of IC50 for HAF to IC50 for human PC3 cells. Summed up: as §1
Test [23] relates to DU-145. The test can be described thus: Selectivity index, ratio of IC50 for HAF to IC50 for human DU145 cells. An outline of the steps: as §1
Test [24] can be described thus: Selectivity index, ratio of IC50 for HAF to IC50 for human MDA-MB-231 cells. An outline of the steps:
as §1

For test [25], the system named is 4T1. In words: Selectivity index, ratio of IC50 for HAF to IC50 for mouse 4T1 cells. An outline of the steps: as §1
Test [26] concerns T47D. In words: Selectivity index, ratio of IC50 for HAF to IC50 for human T47D cells. Summed up:
as §1

Test [27] concerns MCF7. In words: Selectivity index, ratio of IC50 for HAF to IC50 for human MCF7 cells. An outline of the steps:
as §1

The next test deals with HCT-116. In words: Selectivity index, ratio of IC50 for HAF to IC50 for human HCT116 cells. Summed up:
as §1

Test [28] concerns MDA-MB-231. The test can be described thus: Antimetastatic activity against human MDA-MB-231 cells at 2.5 to 10 uM after 12 hrs by transwell assay. Format: functional, cell-based.

Calls of active or inactive are those of the source. No cut-off for these calls is given here.

In the case of `CC(=O)O[C@@]12CO[C@@H]1C[C@H](O)[C@@]1(C)C(=O)[C@H](O)C3=C(C)[C@@H](OC(=O)[C@H](O)[C@@H](NC(=O)OC(C)(C)C)c4ccccc4)C[C@@](O)([C@@H](OC(=O)c4ccccc4)[C@H]21)C3(C)C.O.O.O` [DOCETAXEL], the IC50 (in general, the concentration that gives 50% inhibition) amounted to 5 nM in the test with MCF7 [1] and 5180 nM in test [2]. The Activity in the test on MCF7 [3] turned out to be 5.61%; with MCF7 [4], 10.63%; in the test on NCI/ADR-RES [5], 1.38%; in the test with NCI/ADR-RES [6], 1.58%.
As to `C=C(C)[C@@H]1CC[C@]2(C(=O)O)CC[C@]3(C)[C@H](CC[C@@H]4[C@@]5(C)CC[C@H](NC(=O)C6CCNCC6)C(C)(C)[C@@H]5CC[C@]43C)[C@@H]12`, the IC50 in test [7] was found to be 1110 nM; in the test with HT-29 [8] it was 970 nM; in test [9], 1110 nM; with DU-145 [10], 2450 nM; with MDA-MB-231 [11], 1010 nM; with 4T1 [12] it was 1770 nM. For the same compound, the IC50 in the test on T47D [13] stood at 1400 nM; in the test on MCF7 [1] it was 540 nM; in test [2], 330 nM; in test [14], 4450 nM. The Ratio IC50 in the test with NCI/ADR-RES [15] turned out to be 13.5; in the test with HT-29 [22], 4.6; in the test with PC-3 it was 4; with DU-145 [23] it was 1.8; in test [24] it was 4.4; in the test on 4T1 [25] it was 2.5. Also, the Ratio IC50 amounted to 3.2 with T47D [26], 8.2 in the test with MCF7 [27] and 4 with HCT-116. Besides, the Activity in the test with MDA-MB-231 [16] stood at 5.56%; in the test with MDA-MB-231 [17], 25.87%; in the test with MCF7 [18], 16.17%; with MCF7 [19], 4.15%; in the test with NCI/ADR-RES [20], 12.81%; in the test on NCI/ADR-RES [21], 6.35%. Besides, the result with MDA-MB-231 [28] was Active.
